Measurements reported in ChEMBL document CHEMBL4627416, “Generation of Leads for γ-Secretase Modulation” (J Med Chem, 2020).
One block for each molecule: values may come before it. The source made the active and inactive calls. The rule behind the calls is not given here.

Key:
Gamma-secretase = assay: Modulation of gamma secretase in HEK293 cells transfected with human APP with Swedish and London familial AD mutation assessed as reduction in Abeta42 levels incubated for 5 hrs by sandwich immuno-assay; type: cell-based
Rattus norvegicus [1] = assay: Reduction of Abeta42 protein level in CD rat at 3 mg/kg, po measured after 3 hrs relative to control; type: functional; set-up: scale not given: the % may be the effect or the level left
Procedure, shortened: (§1)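 Male CD rats given a single oral dose (1-30 mg/kg). CSF Aβ42 measured 3 h after the dose and expressed as reduction relative to control levels. In the dose-response study, geometric means are of 29 animals (3 and 10 mg/kg groups) and 10 animals (30 mg/kg group).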

Cytochrome P450 2C9 = Cytochrome P450 2C9 (Homo sapiens, UniProt P11712); assay: Inhibition of CYP2C9 (unknown origin); type: ADME
Rattus norvegicus [2] = assay: Reduction of Abeta42 protein level in CD rat at 10 mg/kg, po measured after 3 hrs relative to control; type: functional; set-up: scale not given: the % may be the effect or the level left; procedure, shortened: as §1
[3] = Drug level in plasma of CD rat at 3 mg/kg, po measured after 3 hrs; type: ADME, organism-based
Procedure, shortened: (§2)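 Male CD rats dosed orally at 3, 10 or 30 mg/kg. Total drug concentrations measured in plasma and brain 3 h after the dose. Values are geometric means of 10 (3 mg/kg), 15 (10 mg/kg) and 5 (30 mg/kg) animals.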

[4] = Drug level in brain of CD rat at 10 mg/kg, po measured after 3 hrs; type: ADME, organism-based; details: read-out: Drug uptake; procedure, shortened: as §2
[5] = Drug level in plasma of CD rat at 10 mg/kg, po measured after 3 hrs; type: ADME, organism-based; procedure, shortened: as §2
[6] = Apparent permeability of the compound; type: ADME; details: not told
[7] = Volume of distribution at steady state in CD rat at 1 mg/kg, iv; type: ADME, organism-based; details: in vivo, read-out: Vdss
Procedure, shortened: (§3)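 Male CD rats, single 1 mg/kg intravenous dose. Clearance, steady-state volume of distribution and mean residence time taken from the plasma concentration-time data. Values are the average of two experiments.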

Rattus norvegicus [8] = assay: Reduction of Abeta42 protein level in CD rat at 1 mg/kg, po measured after 3 hrs relative to control; type: functional, organism-based; procedure, shortened: as §1
[9] = Protein binding in rat plasma; type: ADME, cell-free; details: read-out: PPB (converted)
[10] = Clearance in CD rat at 1 mg/kg, iv; type: ADME, organism-based; details: in vivo; procedure, shortened: as §3
[11] = Selectivity index, ratio of IC50 for effect on total Abeta40 levels in HEK293 cells transfected with human APP with Swedish and London familial AD mutation incubated for 5 hrs by sandwich immuno-assay to IC50 for modulation of gamma secretase in HEK293 cells transfected with human APP with Swedish and London familial AD mutation assessed as reduction in Abeta42 levels incubated for 5 hrs by sandwich immuno-assay
[12] = MRT in CD rat at 1 mg/kg, iv; type: ADME, organism-based; details: in vivo; procedure, shortened: as §3
Cytochrome P450 3A4 = Cytochrome P450 3A4 (Homo sapiens, UniProt P08684); assay: Inhibition of CYP3A4 (unknown origin); type: ADME
[13] = Drug level in brain of CD rat at 3 mg/kg, po measured after 3 hrs; type: ADME, organism-based; details: read-out: Drug uptake; procedure, shortened: as §2
[14] = Oral bioavailability CD rat at 2 mg/kg; type: ADME, organism-based; details: in vivo
Procedure, shortened: (§4)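 Male CD rats, single 2 mg/kg oral dose. Plasma drug concentration-time profile used for AUC(0-∞), Cmax and oral bioavailability (F%). Values are the average of two experiments.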

Rattus norvegicus [15] = assay: Reduction of Abeta42 protein level in CD rat at 30 mg/kg, po measured after 3 hrs relative to control; type: functional; set-up: scale not given: the % may be the effect or the level left; procedure, shortened: as §1
Cytochrome P450 2D6 = Cytochrome P450 2D6 (Homo sapiens, UniProt P10635); assay: Inhibition of CYP2D6 (unknown origin); type: ADME
[16] = Drug level in brain of CD rat at 30 mg/kg, po measured after 3 hrs; type: ADME, organism-based; details: read-out: Drug uptake; procedure, shortened: as §2
[17] = Cmax in CD rat at 2 mg/kg, po; type: ADME, organism-based; set-up: dose 2 mg/kg, route oral; details: in vivo; procedure, shortened: as §4
[18] = molecular target: Voltage-gated inwardly rectifying potassium channel KCNH2 (Homo sapiens, UniProt Q12809); assay: Inhibition of MK499 binding to human ERG
HEK293 = assay: Effect on total Abeta40 levels in HEK293 cells transfected with human APP with Swedish and London familial AD mutation incubated for 5 hrs by sandwich immuno-assay; type: functional, cell-based; details: HEK293, 5 h
[19] = Drug level in plasma of CD rat at 30 mg/kg, po measured after 3 hrs; type: ADME, organism-based; procedure, shortened: as §2
[20] = molecular target: T1, Nuclear receptor subfamily 1 group I member 2 (Homo sapiens, UniProt O75469); assay: Inhibition of PXR (unknown origin); type: ADME
T1 sequence (O75469 whole entry): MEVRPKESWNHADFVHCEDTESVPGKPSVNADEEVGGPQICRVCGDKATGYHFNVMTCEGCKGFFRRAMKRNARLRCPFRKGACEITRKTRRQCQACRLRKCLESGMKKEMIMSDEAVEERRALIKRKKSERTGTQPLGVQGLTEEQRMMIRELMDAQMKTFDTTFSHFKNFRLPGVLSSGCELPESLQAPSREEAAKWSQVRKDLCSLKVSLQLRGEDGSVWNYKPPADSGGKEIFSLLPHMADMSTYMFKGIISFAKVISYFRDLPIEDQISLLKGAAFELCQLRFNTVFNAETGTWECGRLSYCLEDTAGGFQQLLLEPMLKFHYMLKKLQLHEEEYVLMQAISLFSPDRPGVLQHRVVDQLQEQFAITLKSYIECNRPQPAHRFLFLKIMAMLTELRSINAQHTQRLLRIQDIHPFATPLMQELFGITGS

Rattus norvegicus [21] = assay: Reduction of Abeta42 protein level in CD rat at 3 to 30 mg/kg, po measured after 3 hrs relative to control; type: functional, organism-based; procedure, shortened: as §1
[22] = system: rat MDR1A (P-glycoprotein); assay: Efflux ratio in pig LLC-PK1 cells transfected with rat MDR1A; type: ADME, cell-based, Sus scrofa
Procedure, shortened: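 Rat P-gp efflux measured in LLC-PK1 cells transfected with rat MDR1A. Reported as the ratio of B-to-A over A-to-B transport.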

[23] = AUC (0 to infinity) in CD rat at 2 mg/kg, po; type: ADME, organism-based; set-up: dose 2 mg/kg, route oral, time infinity; details: in vivo; procedure, shortened: as §4

Chain of Cytochrome P450 2D6 (P10635 whole entry): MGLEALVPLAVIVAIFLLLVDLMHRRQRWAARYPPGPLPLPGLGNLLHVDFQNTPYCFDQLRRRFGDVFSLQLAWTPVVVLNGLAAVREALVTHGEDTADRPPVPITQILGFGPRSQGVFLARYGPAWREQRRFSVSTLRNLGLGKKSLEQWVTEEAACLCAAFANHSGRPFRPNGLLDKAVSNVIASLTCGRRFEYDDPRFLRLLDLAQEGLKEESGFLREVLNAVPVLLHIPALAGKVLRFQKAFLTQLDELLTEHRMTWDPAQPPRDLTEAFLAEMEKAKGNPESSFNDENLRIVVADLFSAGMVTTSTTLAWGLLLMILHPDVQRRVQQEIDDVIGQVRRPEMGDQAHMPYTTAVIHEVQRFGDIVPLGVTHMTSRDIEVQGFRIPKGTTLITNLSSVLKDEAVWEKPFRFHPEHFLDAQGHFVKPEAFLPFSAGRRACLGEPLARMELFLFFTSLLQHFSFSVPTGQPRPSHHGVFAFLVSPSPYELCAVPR
Chain of Cytochrome P450 2C9 (P11712 whole entry): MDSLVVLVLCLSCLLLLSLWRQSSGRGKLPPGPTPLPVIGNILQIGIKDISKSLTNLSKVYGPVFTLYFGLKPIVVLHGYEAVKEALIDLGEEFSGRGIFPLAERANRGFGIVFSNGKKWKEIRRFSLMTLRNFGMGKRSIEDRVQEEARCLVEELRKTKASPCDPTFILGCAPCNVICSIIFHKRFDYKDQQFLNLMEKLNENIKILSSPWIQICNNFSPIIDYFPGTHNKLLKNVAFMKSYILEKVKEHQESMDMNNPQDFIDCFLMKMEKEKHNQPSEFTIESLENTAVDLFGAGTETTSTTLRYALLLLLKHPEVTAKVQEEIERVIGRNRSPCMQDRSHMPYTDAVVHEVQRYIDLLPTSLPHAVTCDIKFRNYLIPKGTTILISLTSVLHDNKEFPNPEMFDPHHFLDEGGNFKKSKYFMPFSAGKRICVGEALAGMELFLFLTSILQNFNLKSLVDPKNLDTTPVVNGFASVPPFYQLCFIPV
Chain of Cytochrome P450 3A4 (P08684 whole entry): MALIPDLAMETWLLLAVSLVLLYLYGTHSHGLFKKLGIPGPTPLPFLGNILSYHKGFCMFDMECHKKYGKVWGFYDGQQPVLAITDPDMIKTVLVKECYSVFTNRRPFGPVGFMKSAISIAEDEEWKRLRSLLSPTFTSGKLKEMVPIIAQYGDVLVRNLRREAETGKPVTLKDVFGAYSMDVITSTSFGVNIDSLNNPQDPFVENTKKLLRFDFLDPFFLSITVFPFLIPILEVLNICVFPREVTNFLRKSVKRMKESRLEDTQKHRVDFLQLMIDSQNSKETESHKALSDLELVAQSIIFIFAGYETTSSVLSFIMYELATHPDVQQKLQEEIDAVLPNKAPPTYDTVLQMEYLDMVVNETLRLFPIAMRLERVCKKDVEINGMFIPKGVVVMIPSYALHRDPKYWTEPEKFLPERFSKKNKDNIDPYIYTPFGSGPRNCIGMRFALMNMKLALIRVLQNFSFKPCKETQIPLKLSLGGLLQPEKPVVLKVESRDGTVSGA
Chain of Voltage-gated inwardly rectifying potassium channel KCNH2 (Q12809 whole entry): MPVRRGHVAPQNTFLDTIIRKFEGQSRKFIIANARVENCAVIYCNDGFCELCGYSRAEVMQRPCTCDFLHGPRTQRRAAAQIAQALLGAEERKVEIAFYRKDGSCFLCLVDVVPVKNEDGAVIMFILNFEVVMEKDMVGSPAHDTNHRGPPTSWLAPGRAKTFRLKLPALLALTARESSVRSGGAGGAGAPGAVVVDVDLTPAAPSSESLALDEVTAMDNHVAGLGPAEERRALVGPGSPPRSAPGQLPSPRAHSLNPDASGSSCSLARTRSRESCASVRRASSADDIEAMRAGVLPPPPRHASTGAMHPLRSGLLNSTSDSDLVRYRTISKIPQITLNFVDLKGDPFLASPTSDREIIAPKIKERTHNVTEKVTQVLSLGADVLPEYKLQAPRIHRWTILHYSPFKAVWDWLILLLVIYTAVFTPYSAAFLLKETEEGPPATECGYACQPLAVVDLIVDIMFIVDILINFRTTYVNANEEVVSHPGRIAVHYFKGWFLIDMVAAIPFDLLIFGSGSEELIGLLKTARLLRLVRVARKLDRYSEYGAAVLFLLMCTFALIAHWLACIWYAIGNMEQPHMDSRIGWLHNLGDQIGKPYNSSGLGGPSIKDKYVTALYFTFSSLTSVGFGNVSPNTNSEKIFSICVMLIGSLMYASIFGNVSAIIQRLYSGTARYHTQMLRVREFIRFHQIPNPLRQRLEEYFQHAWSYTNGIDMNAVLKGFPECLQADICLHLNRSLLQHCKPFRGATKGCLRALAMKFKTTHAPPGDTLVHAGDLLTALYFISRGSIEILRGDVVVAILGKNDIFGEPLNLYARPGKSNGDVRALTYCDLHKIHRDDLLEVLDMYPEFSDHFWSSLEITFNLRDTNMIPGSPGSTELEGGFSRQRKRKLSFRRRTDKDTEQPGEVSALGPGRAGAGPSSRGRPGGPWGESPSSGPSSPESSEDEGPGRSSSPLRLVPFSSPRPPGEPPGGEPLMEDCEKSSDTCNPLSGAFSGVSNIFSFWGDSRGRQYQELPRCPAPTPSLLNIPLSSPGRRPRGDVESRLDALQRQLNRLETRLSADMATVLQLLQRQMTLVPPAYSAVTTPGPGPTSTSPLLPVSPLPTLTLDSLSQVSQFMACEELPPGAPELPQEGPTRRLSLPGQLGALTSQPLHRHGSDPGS

IC50 (Gamma-secretase): 1.55 µM
SMILES: COc1cc(C(=O)N2CCCC(Cc3ccc(F)cc3)C2)ccc1-n1cnc(C)c1 (stereo not given)

IC50 (Gamma-secretase): 0.512 µM
SMILES: COc1cc(C2=CC3=NOC(CO)(c4ccc(F)cc4)N3CCO2)ccc1-n1cnc(C)c1 (stereo not given)

IC50 (Gamma-secretase): 0.116 µM
SMILES: COc1cc(-c2nnc3n2CCCN3C(C)c2cc(F)c(F)c(F)c2)ccc1-n1cnc(C)c1 (stereo not given)

IC50 (Gamma-secretase): 0.037 µM
SMILES: COc1cc(/C=C2\CCCN3C2=NOC[C@@H]3c2cc(F)c(F)c(F)c2)ccc1-n1cnc(C)c1

IC50 (Cytochrome P450 2C9): 33 µM
concentration at 3 h [3]: 0.91 µM
concentration at 3 h [4]: 4.2 µM
concentration at 3 h [5]: 4.83 µM
Papp [6]: 17 ×10⁻⁶ cm/s
Vd [7]: 1.1 L/kg
fraction unbound [9]: 0.005
clearance [10]: 10 mL/min/kg
MRT [12]: 1.7 h
IC50 (Cytochrome P450 3A4): 16 µM
concentration at 3 h [13]: 0.81 µM
bioavailability [14]: 79%
IC50 (Cytochrome P450 2D6): 49 µM
concentration at 3 h [16]: 7.5 µM
Cmax [17]: 1.3 µM
concentration at 3 h [19]: 8.8 µM
IC50 [20]: 15 µM
IC50 (Gamma-secretase): 0.052 µM
efflux ratio [22]: 2.46
AUC(0-inf) [23]: 8 µM·h
SMILES: COc1cc(/C=C2\CCCN3C2=NO[C@H](c2cc(F)cc(F)c2)[C@@H]3C)ccc1-n1cnc(C)c1
Activity (Rattus norvegicus [1]): 24%
Activity (Rattus norvegicus [2]): 52%
Activity (Rattus norvegicus [8]): inactive
Ratio IC50 [11]: 248
Activity (Rattus norvegicus [15]): 73%
IC50 [18]: 2.01 µM
IC50 (HEK293): 12 µM
Activity (Rattus norvegicus [21]): Dose-dependent effect

IC50 (Gamma-secretase): 0.039 µM
SMILES: COc1cc(/C=C2\CCCN3C2=NOCC[C@@H]3c2cc(F)c(F)c(F)c2)ccc1-n1cnc(C)c1

IC50 (Gamma-secretase): 0.4 µM
SMILES: COc1cc(C2=NOCC3C(Oc4cc(F)cc(F)c4)CCCN23)ccc1-n1cnc(C)c1 (stereo not given)

IC50 (Cytochrome P450 2C9): 18 µM
Papp [6]: 22 ×10⁻⁶ cm/s
IC50 (Cytochrome P450 3A4): 34 µM
IC50 (Cytochrome P450 2D6): 48 µM
concentration at 3 h [16]: 2.1 µM
concentration at 3 h [19]: 14.2 µM
IC50 [20]: > 30 µM
IC50 (Gamma-secretase): 0.107 µM
SMILES: COc1cc(C2=CC3=NO[C@H](c4cc(F)c(F)c(F)c4)CN3CCC2)ccc1-n1cnc(C)c1
Activity (Rattus norvegicus [15]): 52%
IC50 [18]: 3.35 µM
IC50 (HEK293): 14 µM

IC50 (Gamma-secretase): 0.462 µM
SMILES: CCC(NC(=O)/C=C/c1ccc(-n2cnc(C)c2)c(OC)c1)c1ccc(F)cc1 (stereo not given)

IC50 (Gamma-secretase): 0.015 µM
SMILES: COc1cc(C2=NOCC3C(Oc4ccc(Cl)cc4C(F)(F)F)CCCN23)ccc1-n1cnc(C)c1 (stereo not given)

IC50 (Gamma-secretase): 0.033 µM
SMILES: COc1cc(/C=C2\CCCN3C2=NOC[C@@H]3c2ccc(F)cc2)ccc1-n1cnc(C)c1

IC50 (Gamma-secretase): 0.113 µM
SMILES: COc1cc(/C=C2\CCCN3C2=NO[C@H](c2cc(F)cc(F)c2)[C@@H]3C(C)C)ccc1-n1cnc(C)c1
Ratio IC50 [11]: 174
IC50 (HEK293): 19 µM

IC50 (Cytochrome P450 2C9): 8 µM
Papp [6]: 23 ×10⁻⁶ cm/s
IC50 (Cytochrome P450 3A4): 30 µM
IC50 (Cytochrome P450 2D6): 8 µM
concentration at 3 h [16]: 1.3 µM
concentration at 3 h [19]: 1.4 µM
IC50 [20]: > 15 µM
IC50 (Gamma-secretase): 0.143 µM
SMILES: COc1cc(C2=CC3=NOC[C@H](c4cc(F)c(F)c(F)c4)N3CCC2)ccc1-n1cnc(C)c1
IC50 [18]: 2.61 µM
IC50 (HEK293): 16 µM

IC50 (Gamma-secretase): 0.029 µM
SMILES: COc1cc(/C=C2\CCCN3C2=NO[C@]3(CO)c2ccc(F)cc2)ccc1-n1cnc(C)c1

IC50 (Gamma-secretase): 0.048 µM
SMILES: COc1cc(/C=C2\CCCN3CC(c4cc(F)c(F)c(F)c4)ON=C23)ccc1-n1cnc(C)c1 (stereo not given)

IC50 (Gamma-secretase): 0.069 µM
SMILES: COc1cc(/C=C2\CCCN3C2=NO[C@H](c2cc(F)c(F)c(F)c2)[C@@H]3CO)ccc1-n1cnc(C)c1
Ratio IC50 [11]: 221
IC50 (HEK293): 15 µM

IC50 (Gamma-secretase): 9.29 µM
SMILES: COc1cc(/C=C2\CCCN3C2=NO[C@@H](c2cc(F)cc(F)c2)[C@@H]3C)ccc1-n1cnc(C)c1
IC50 (HEK293): > 20 µM

IC50 (Cytochrome P450 2C9): 37 µM
Papp [6]: 14 ×10⁻⁶ cm/s
IC50 (Cytochrome P450 3A4): 29 µM
IC50 (Cytochrome P450 2D6): 49 µM
concentration at 3 h [16]: 11.1 µM
concentration at 3 h [19]: 13.1 µM
IC50 [20]: > 10 µM
IC50 (Gamma-secretase): 0.055 µM
SMILES: COc1cc(/C=C2\CCCN3C2=NO[C@H](c2cc(F)c(F)c(F)c2)[C@@H]3C)ccc1-n1cnc(C)c1
Ratio IC50 [11]: >367
Activity (Rattus norvegicus [15]): 80%
IC50 [18]: 1.61 µM
IC50 (HEK293): > 20 µM
